Assay results gathered from unrelated publications.
Compare with care: the assays were run in different laboratories.
Effect on: cell growth or viability

CN(C)CCNC(=O)c1ccc(-c2nc3ccc4[nH]ncc4c3c3c2CCCCC3)c(F)c1
GI50 (22Rv1; 72 h): 2.13 µM

Cc1ccccc1Cn1cc(-c2cccc(NC(=O)Nc3ccc(F)cc3)c2)nn1
viability (NCI-H1299; CCK-8; 50 µM; 72 h): 114%

O=C(NCc1cn(Cc2cccc(Cl)c2)nn1)Nc1ccc(Cl)cc1
viability (NCI-H1299; CCK-8; 50 µM; 72 h): 91.6%

CN(C)CCNC(=O)c1ccc(-c2nc3ccc4[nH]ncc4c3c3c2CCCC3)cc1
GI50 (22Rv1; 72 h): 1.8 µM

COc1ccc(NC(=O)Nc2cccc(-c3cn(Cc4ccc(Cl)cc4)nn3)c2)cc1
viability (NCI-H1299; CCK-8; 50 µM; 72 h): 156%

Cc1n[nH]c2ccc3nc(-c4ccc(C(=O)NCCN(C)C)cc4F)c4c(c3c12)CCCC4
GI50 (22Rv1; 72 h): 0.556 µM

COc1ccc(NC(=O)Nc2cccc(-c3cn(Cc4cccc(Cl)c4)nn3)c2)cc1
viability (NCI-H1299; CCK-8; 50 µM; 72 h): 134%

Cc1ncsc1-c1ccc(CNC(=O)[C@@H]2C[C@@H](O)CN2C(=O)[C@@H](NC(=O)COCCOCCOCCNC(=O)C[C@@H]2N=C(c3ccc(Cl)cc3)c3c(sc(C)c3C)-n3c(C)nnc32)C(C)(C)C)cc1
IC90 (22Rv1; MTT; 6 days): 1.85 µM

COc1ccc(NC(=O)NCc2cn(Cc3ccccc3C)nn2)cc1
viability (NCI-H1299; CCK-8; 50 µM; 72 h): 68.9%

O=C(NCc1cn(Cc2ccc(Cl)cc2)nn1)Nc1ccc(Cl)cc1
viability (NCI-H1299; CCK-8; 50 µM; 72 h): 82.3%

Cc1n[nH]c2ccc3nc(-c4ccc(C(=O)NCCN(C)C)cc4F)c4c(c3c12)CCCCC4
GI50 (22Rv1; 72 h): 4.62 µM

O=C(Nc1ccc(Cl)cc1)Nc1ccc(-c2cn(Cc3cccc(Cl)c3)nn2)cc1
viability (NCI-H1299; CCK-8; 50 µM; 72 h): 82.8%

C=C(NC(=O)C(=C)NC(=O)c1csc(C2=N[C@@H]3c4csc(n4)[C@H]4NC(=O)c5csc(n5)[C@H]([C@](C)(O)[C@@H](C)O)NC(=O)[C@H]5CSC(=N5)/C(=C/C)NC(=O)[C@H]([C@@H](C)O)NC(=O)c5csc(n5)[C@]3(CC2)NC(=O)[C@H](C)NC(=O)C(=C)NC(=O)[C@H](C)NC(=O)[C@H]([C@@H](C)CC)N[C@@H]2C=Cc3c([C@H](C)O)cc(nc3[C@H]2O)C(=O)O[C@@H]4C)n1)C(N)=O
EC50 (PC3-TxR): > 30 µM

O=C(Nc1ccc(Cl)cc1)Nc1cccc(-c2cn(Cc3cccc(Cl)c3)nn2)c1
viability (NCI-H1299; CCK-8; 50 µM; 72 h): 104%

CCc1nc(C(N)=O)c(Nc2ccc(N3CCC(N4CCN(C)CC4)CC3)c(OC)c2)nc1NC1CCOCC1
GI50 (22Rv1; 72 h): 1.52 µM

COc1ccc(NC(=O)Nc2cccc(-c3cn(Cc4ccccc4C)nn3)c2)cc1
viability (NCI-H1299; CCK-8; 50 µM; 72 h): 125%

O=C(Nc1cccc(-c2cn(Cc3ccc(Br)cc3)nn2)c1)Nc1ccccc1Br
viability (NCI-H1299; CCK-8; 50 µM; 72 h): 108%
